Sequences and labels used below:
B1: tRNA (parent)
chain: GUUCCGUUGGCGUAAUGGUAACGCGUCUCCCUCCUAAGGAGAAGACUGCGGGUUCGAGUCCCGUACGGAACG

This sample holds only a part of the variants without activity.

This data set covers variants of B1. In words: yeast fitness relative to wild type (ratio to wild type); higher = fitter; tRNA-Arg(CCU), competitive growth, 37 C, YPD. In a few lines:
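Genotype frequency changes were the basis for Darwinian fitness relative to wild type. The frequencies came from 100-nucleotide paired-end sequencing of gene amplicons from the start population and each end population of pooled yeast strains with tRNA-Arg(CCU) gene variants at the native locus. Competition ran in YPD at 37°C for 24 hours in six replicates, genotypes needed ≥ 100 starting reads, and estimates < 0.5 were set to 0.5.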
With A21U C29U C31U U54C A70G, the yeast fitness is at most 0.5.

On to A21U A37U A40U G50C, for which the yeast fitness is at most 0.5.

On to A21C A36U G48A, for which the yeast fitness was at most 0.5.

For the variant A20U C31U C49U, the yeast fitness amounted to 0.773.

As to A20G C33A A36C U47A, the yeast fitness is at most 0.5.

For A20G U64G G68A A70C, the yeast fitness was at most 0.5.

With A21U C22U A42C A43U G44C A65C, the yeast fitness turned out to be 0.663.

Consider A20U C60G C61U, for which the yeast fitness is at most 0.5.

Turning to A21U C22U G48C A65G C66U, the yeast fitness was at most 0.5.

Consider A20U U47C, for which the yeast fitness was determined as 0.935.

Consider A20U C22A C61A C62G G68A, for which the yeast fitness is at most 0.5.

Turning to A20G C31U A57C U64A G68A, the yeast fitness is at most 0.5.

With A21C A45G, the yeast fitness was 0.918.

Consider A20U C24U, for which the yeast fitness stood at 0.841.

Consider A20U C29A C30A U53G C62G, for which the yeast fitness is at most 0.5.

Turning to A21G C33G C34G, the yeast fitness is 0.547.

For A20U G44U A57U G58A C66G, the yeast fitness worked out at 0.518.

With A21G U47G, the yeast fitness worked out at 0.525.

On to A21G A70G, for which the yeast fitness is 0.992.

For the variant A21G C31G A65C, the yeast fitness worked out at 0.674.

As to A21C C30G A65G, the yeast fitness is at most 0.5.

As for A21U C29U G48A U54C, the yeast fitness is at most 0.5.

As to A20U C29A, the yeast fitness came out at 0.797.

As for A21U A37U C60G, the yeast fitness came to 0.608.

For A20G C31U C46G, the yeast fitness was found to be 0.649.

Regarding A21U C22G U59C, the yeast fitness is at most 0.5.

In the case of A21G C46U, the yeast fitness amounted to 0.97.

As for A21G C46A, the yeast fitness amounted to 1.01.

On to A20U U28C G44A C46U G48A C49U C60G C62A C66G, for which the yeast fitness is at most 0.5.

As to A21C A69C, the yeast fitness is 0.809.

With A20G C33U G39A A57G U59C, the yeast fitness is 0.517.

Consider A20G C34U A40U A42U, for which the yeast fitness was at most 0.5.

Turning to A21U C31U A57U, the yeast fitness is at most 0.5.

Regarding A21G U47C C49U, the yeast fitness was determined as 0.773.

Consider A21U A36C G39A, for which the yeast fitness worked out at 0.58.

Take A21U C31A G39C C66U: the yeast fitness is at most 0.5.

A20U C29A C30A: the yeast fitness was at most 0.5.

For the variant A20G G25C C33G C60A, the yeast fitness is at most 0.5.

A21C C30G: the yeast fitness was 0.6.

In the case of A21U C27G C33U C34A G51C A57C, the yeast fitness was at most 0.5.

A20G C46U A70U: the yeast fitness came out at 0.878.

As for A20U C29G A43U, the yeast fitness came out at 0.612.

As to A21C U26A C27G, the yeast fitness was 0.581.

For A21G C30A U32G G67A A69C, the yeast fitness is at most 0.5.

Turning to A21C C33U C55A, the yeast fitness stood at 0.533.

Consider A21C G25C U26G U59A G63C G68U, for which the yeast fitness is at most 0.5.

As for A20G G41C A70U, the yeast fitness is 0.622.

Take A21C C66A: the yeast fitness came out at 0.527.

A20G G56A A57C: the yeast fitness was found to be 0.574.

A21C A40U C55G C66G: the yeast fitness was at most 0.5.

Take A20U A21C G67A: the yeast fitness was at most 0.5.

In the case of A21G U35G A57C G67C, the yeast fitness is at most 0.5.

On to A21C C34U U64A, for which the yeast fitness is at most 0.5.

For the variant A21C C22G G38C C49U A57C, the yeast fitness is at most 0.5.

A20U A21G C61U: the yeast fitness is at most 0.5.

With A21U C24G U28A U59A, the yeast fitness was at most 0.5.

With A21G G58C U59C, the yeast fitness turned out to be 0.961.

For the variant A20U U26C U47C, the yeast fitness amounted to 0.534.

Take A20U U32C C55U: the yeast fitness was found to be 0.55.

A21U C31G C33G: the yeast fitness is at most 0.5.

As to A20G C60U A69U, the yeast fitness is 0.592.

Consider A21G G39A U54C, for which the yeast fitness was found to be 0.589.

As to A21U C22U A43G, the yeast fitness was at most 0.5.

For A20G C60U, the yeast fitness was 0.744.

For the variant A21C C34U A65G, the yeast fitness was 0.532.

A20G G38C C46U G63U: the yeast fitness was at most 0.5.

Take A20G C34U: the yeast fitness came to 0.777.

Turning to A20G C34G, the yeast fitness turned out to be 0.68.

A21C C22A U26C U35C: the yeast fitness is at most 0.5.

Take A21U C24U A37U G51U: the yeast fitness is at most 0.5.

Consider A21U C34G G56A, for which the yeast fitness is at most 0.5.

As to A21C A36U, the yeast fitness was determined as 0.54.

For A21U C30A, the yeast fitness came out at 0.757.

As for A20U C22G A40G G50C G51C G56A, the yeast fitness was at most 0.5.

On to A20U G23A C31U G39A, for which the yeast fitness is at most 0.5.

A20U A21C C27A A45G: the yeast fitness is at most 0.5.

Consider A20U C62U A65C, for which the yeast fitness amounted to 0.682.

Consider A21U C34A G56C G63A U64C G67C, for which the yeast fitness was at most 0.5.

Regarding A21U C29G C49G, the yeast fitness worked out at 0.519.

On to A21G C27A, for which the yeast fitness was 0.757.

As for A21G C27U, the yeast fitness stood at 1.03.

Regarding A21G C27G, the yeast fitness was 0.562.

With A21G C46U C66U, the yeast fitness is 0.742.

In the case of A21C G25C U26G G50U G56A U59A A70C, the yeast fitness was 0.541.

In the case of A21C U47A C60U G67C, the yeast fitness was at most 0.5.

For the variant A21G A37G, the yeast fitness is 0.692.

For A20U U35C A36G C55G, the yeast fitness is 0.578.

For A21U A42U C66U, the yeast fitness was at most 0.5.

Turning to A20G G25A C62U A65C, the yeast fitness was 0.813.

As for A20U A36G G48C G67C, the yeast fitness was at most 0.5.

As to A21C A57U C66U, the yeast fitness is at most 0.5.

A21G G68C: the yeast fitness was found to be 0.949.

On to A21G G68U, for which the yeast fitness came to 1.07.

A20U A37U G41C C46G: the yeast fitness is at most 0.5.

For A20G C55U, the yeast fitness amounted to 0.82.

A21G G50A C55U U64C: the yeast fitness is at most 0.5.

Take A20U C22G A45C U59C: the yeast fitness is 0.651.

A21G C27U C30G U32G C46G G48A C60A: the yeast fitness came to 0.561.

In the case of A20U C29U A42G C49G C55A, the yeast fitness is at most 0.5.

With A20U C29U C49G C55A C66U, the yeast fitness is at most 0.5.

Take A20G U53C G56C: the yeast fitness was at most 0.5.

As for A21C G67A, the yeast fitness is 0.8.

Take A20U U26C C62G: the yeast fitness was at most 0.5.

Take A21U C62U C66G: the yeast fitness is at most 0.5.

As to A21C C30A A42C G48C C49U U54C, the yeast fitness stood at 0.598.

Take A20U C30U U35G A36U: the yeast fitness was at most 0.5.

Take A20U C55G G58C: the yeast fitness is at most 0.5.

With A20U C33A, the yeast fitness was determined as 0.653.

Turning to A20U C33U, the yeast fitness worked out at 0.675.

For the variant A20U C31G A40C, the yeast fitness was at most 0.5.

As to A21G C34G G56A C66G, the yeast fitness is at most 0.5.

On to A20U U26C C33A C62A A69U, for which the yeast fitness was at most 0.5.

For the variant A21C G25C, the yeast fitness was determined as 0.896.

Consider A21G C24G A37U C66U, for which the yeast fitness was at most 0.5.

On to A20G G50A, for which the yeast fitness is 0.905.

As to A21G A36C, the yeast fitness was 0.557.

For A20U C60A, the yeast fitness turned out to be 0.609.

As for A21C A40U A45G A65C, the yeast fitness stood at 0.547.

As to A21C U32C A40G G68A, the yeast fitness is at most 0.5.

Turning to A21U C34A U54A C62A A70G, the yeast fitness was at most 0.5.

With A21C C27A, the yeast fitness came out at 0.545.

As for A21G U28A C29U G58A, the yeast fitness amounted to 0.528.

Turning to A21G C66U, the yeast fitness is 0.858.

For A20G G23A A65G, the yeast fitness was determined as 0.574.

A21G C27G C60G A70C: the yeast fitness was at most 0.5.

A21G U32C C34A C55A A69C: the yeast fitness was at most 0.5.

As for A21C A42U A45U, the yeast fitness is 0.646.

As to A20U C30U C34G U53C A57U G67C, the yeast fitness is at most 0.5.

In the case of A20G C60U C62U, the yeast fitness is at most 0.5.

For A21G C29U A36U A43U C62A, the yeast fitness is 0.559.

For the variant A21G C27G A42U, the yeast fitness was at most 0.5.

Take A20U C30A: the yeast fitness is 0.795.

Consider A21G A40G C55A, for which the yeast fitness stood at 0.535.

For A20G G25A C34A A36G G50C, the yeast fitness is at most 0.5.

For the variant A20U G51A C61G, the yeast fitness is at most 0.5.

In the case of A21U C34G U35C, the yeast fitness came out at 0.785.

For A21G U35C C66A, the yeast fitness is at most 0.5.

Take A21G C33U C49A: the yeast fitness amounted to 0.502.

Take A21U A40C A42U C49U G50C G63A C66U: the yeast fitness is at most 0.5.

With A21G C29U G38C, the yeast fitness came to 0.814.

Take A21U C31A C61U: the yeast fitness is at most 0.5.

For the variant A21G G23A C66G, the yeast fitness is at most 0.5.

A20U A70G: the yeast fitness came to 0.918.

As for A21G G23A A40C G52A, the yeast fitness is at most 0.5.

For the variant A21C C34U A36U G38C C49U, the yeast fitness was at most 0.5.

In the case of A20U G39A A45C A57C G68C, the yeast fitness was at most 0.5.

As to A21G C49U, the yeast fitness was determined as 0.994.

A20G G67U A69C: the yeast fitness is at most 0.5.

As to A21G C31U C49U, the yeast fitness came to 0.97.

For A20G C49U C61G, the yeast fitness is 0.617.

As for A21G C55G, the yeast fitness was found to be 0.671.

As to A21G C55A, the yeast fitness stood at 0.641.

As for A21U C33U G38A A45U C62U, the yeast fitness is at most 0.5.

In the case of A20G G56C G68C, the yeast fitness came to 0.6.

A21G C31G C33G: the yeast fitness is at most 0.5.

For the variant A21U A42G C62A, the yeast fitness was at most 0.5.

In the case of A21G U32C A65U G68A, the yeast fitness is 0.63.

On to A21C A36U A37G A42C U64A, for which the yeast fitness is at most 0.5.

A21G C31A: the yeast fitness is 0.962.

For A20U G44C A45G, the yeast fitness turned out to be 0.596.

With A20G G23C C31U A57U C66U, the yeast fitness is at most 0.5.

Turning to A20U U59A, the yeast fitness is 0.847.

Turning to A20U U59G, the yeast fitness turned out to be 0.728.

With A20U A36G A43U, the yeast fitness was determined as 0.601.

In the case of A21U C49G, the yeast fitness was 0.618.

A20G G58C: the yeast fitness came out at 1.

In the case of A21G C30U G67A, the yeast fitness is 0.633.

(Values after the RNAGym collection of RNA variant scans (doi:10.1126/science.aae0568).)
